Data published in ChEMBL document CHEMBL3046615, “Isolation of nematicidal compounds from Tagetes patula L. yellow flowers: structure-activity relationship studies against cyst nematode Heterodera zeae infective stage larvae” (2011).
Calls of active or inactive are those of the source.

How the values were obtained:
Heterodera zeae [1] = assay: Nematicidal activity against Heterodera zeae infective stage larvae assessed as nematode mortality at 2% under light conditions measured 5 to 60 min post dose by stereoscopic microscopy; assay type: functional, organism-based
In short: (§1)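 H. zeae freshly hatched second-stage juveniles, 100 per plate, three replicates, at 28 ± 2 °C under light or in a dark box. Dilutions are % of a stock: 30 mg/mL for extracts/fractions, 1 mg/mL for pure compounds. Methanol-, DMSO- or water-soluble samples were tested in glass cavity blocks. Petroleum ether-soluble samples were air-dried in the block and covered with agar pieces bearing cultured larvae. Mortality was followed over 5–60 min; each value is the mean of three experiments.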

Heterodera zeae [2] = assay: Nematicidal activity against Heterodera zeae infective stage larvae assessed as nematode mortality at 0.25% under dark conditions measured 24 hr post dose by stereoscopic microscopy; assay type: functional
In short: (§2)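 Freshly hatched H. zeae second-stage juveniles, 100 per Petri plate, three replicates. Samples in MeOH, DMSO or water were tested in glass cavity blocks; petroleum ether samples were dried onto the block and larvae transferred on agar pieces. Percentages are dilutions of 30 mg/mL stocks (extracts/fractions) or 1 mg/mL stocks (pure compounds). Incubated at 28 ± 2 °C in light or dark box; mortality averaged over three replicates.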

Heterodera zeae [3] = assay: Nematicidal activity against Heterodera zeae infective stage larvae assessed as nematode mortality at 0.25% under light conditions measured 5 to 60 min post dose by stereoscopic microscopy; assay type: functional, organism-based; in short: as §1
Heterodera zeae [4] = assay: Nematicidal activity against Heterodera zeae infective stage larvae assessed as nematode mortality at 0.5% under dark conditions measured 5 to 60 min post dose by stereoscopic microscopy; assay type: functional, organism-based; in short: as §1
Heterodera zeae [5] = assay: Nematicidal activity against Heterodera zeae infective stage larvae assessed as nematode mortality at 0.25% under light conditions measured 24 hr post dose by stereoscopic microscopy; assay type: functional; in short: as §2
Heterodera zeae [6] = assay: Nematicidal activity against Heterodera zeae infective stage larvae assessed as nematode mortality at 1% under light conditions measured 5 to 60 min post dose by stereoscopic microscopy; assay type: functional, organism-based; in short: as §1
Heterodera zeae [7] = assay: Nematicidal activity against Heterodera zeae infective stage larvae assessed as nematode mortality at 0.125% under light conditions measured 24 hr post dose by stereoscopic microscopy; assay type: functional; in short: as §2
Heterodera zeae [8] = assay: Nematicidal activity against Heterodera zeae infective stage larvae assessed as nematode mortality at 1% under dark conditions measured 5 to 60 min post dose by stereoscopic microscopy; assay type: functional, organism-based; in short: as §1
Heterodera zeae [9] = assay: Nematicidal activity against Heterodera zeae infective stage larvae assessed as nematode mortality at 0.5% under light conditions measured 24 hr post dose by stereoscopic microscopy; assay type: functional; in short: as §2
Heterodera zeae [10] = assay: Nematicidal activity against Heterodera zeae infective stage larvae assessed as nematode mortality at 5% under dark conditions measured 5 to 60 min post dose by stereoscopic microscopy; assay type: functional, organism-based; in short: as §1
Heterodera zeae [11] = assay: Nematicidal activity against Heterodera zeae infective stage larvae assessed as nematode mortality at 1% under light conditions measured 24 hr post dose by stereoscopic microscopy; assay type: functional; in short: as §2
Heterodera zeae [12] = assay: Nematicidal activity against Heterodera zeae infective stage larvae assessed as nematode mortality at 2% under dark conditions measured 5 to 60 min post dose by stereoscopic microscopy; assay type: functional, organism-based; in short: as §1
Heterodera zeae [13] = assay: Nematicidal activity against Heterodera zeae infective stage larvae assessed as nematode mortality at 0.5% under dark conditions measured 24 hr post dose by stereoscopic microscopy; assay type: functional; in short: as §2
Heterodera zeae [14] = assay: Nematicidal activity against Heterodera zeae infective stage larvae assessed as nematode mortality at 5% under light conditions measured 5 to 60 min post dose by stereoscopic microscopy; assay type: functional, organism-based; in short: as §1
Heterodera zeae [15] = assay: Nematicidal activity against Heterodera zeae infective stage larvae assessed as nematode mortality at 0.125% under light conditions measured 5 to 60 min post dose by stereoscopic microscopy; assay type: functional, organism-based; in short: as §1
Heterodera zeae [16] = assay: Nematicidal activity against Heterodera zeae infective stage larvae assessed as nematode mortality at 1% under dark conditions measured 24 hr post dose by stereoscopic microscopy; assay type: functional; in short: as §2
Heterodera zeae [17] = assay: Nematicidal activity against Heterodera zeae infective stage larvae assessed as nematode mortality at 0.125% under dark conditions measured 24 hr post dose by stereoscopic microscopy; assay type: functional; in short: as §2
Heterodera zeae [18] = assay: Nematicidal activity against Heterodera zeae infective stage larvae assessed as nematode mortality at 0.125% under dark conditions measured 5 to 60 min post dose by stereoscopic microscopy; assay type: functional, organism-based; in short: as §1
Heterodera zeae [19] = assay: Nematicidal activity against Heterodera zeae infective stage larvae assessed as nematode mortality at 0.25% under dark conditions measured 5 to 60 min post dose by stereoscopic microscopy; assay type: functional, organism-based; in short: as §1
Heterodera zeae [20] = assay: Nematicidal activity against Heterodera zeae infective stage larvae assessed as nematode mortality at 0.5% under light conditions measured 5 to 60 min post dose by stereoscopic microscopy; assay type: functional, organism-based; in short: as §1
Heterodera zeae [21] = assay: Nematicidal activity against Heterodera zeae infective stage larvae assessed as nematode mortality at 0.5% under light conditions measured 48 hr post dose by stereoscopic microscopy; assay type: functional; in short: as §2
Heterodera zeae [22] = assay: Nematicidal activity against Heterodera zeae infective stage larvae assessed as nematode mortality at 0.125% under light conditions measured 48 hr post dose by stereoscopic microscopy; assay type: functional; in short: as §2
Heterodera zeae [23] = assay: Nematicidal activity against Heterodera zeae infective stage larvae assessed as nematode mortality at 0.25% under dark conditions measured 72 hr post dose by stereoscopic microscopy; assay type: functional; in short: as §2
Heterodera zeae [24] = assay: Nematicidal activity against Heterodera zeae infective stage larvae assessed as nematode mortality at 0.125% under dark conditions measured 48 hr post dose by stereoscopic microscopy; assay type: functional; in short: as §2
Heterodera zeae [25] = assay: Nematicidal activity against Heterodera zeae infective stage larvae assessed as nematode mortality at 0.25% under dark conditions measured 48 hr post dose by stereoscopic microscopy; assay type: functional; in short: as §2
Heterodera zeae [26] = assay: Nematicidal activity against Heterodera zeae infective stage larvae assessed as nematode mortality at 1% under light conditions measured 48 hr post dose by stereoscopic microscopy; assay type: functional; in short: as §2
Heterodera zeae [27] = assay: Nematicidal activity against Heterodera zeae infective stage larvae assessed as nematode mortality at 0.25% under light conditions measured 48 hr post dose by stereoscopic microscopy; assay type: functional; in short: as §2
Heterodera zeae [28] = assay: Nematicidal activity against Heterodera zeae infective stage larvae assessed as nematode mortality at 0.125% under dark conditions measured 72 hr post dose by stereoscopic microscopy; assay type: functional; in short: as §2
Heterodera zeae [29] = assay: Nematicidal activity against Heterodera zeae infective stage larvae assessed as nematode mortality at 0.5% under dark conditions measured 48 hr post dose by stereoscopic microscopy; assay type: functional; in short: as §2
Heterodera zeae [30] = assay: Nematicidal activity against Heterodera zeae infective stage larvae assessed as nematode mortality at 1% under dark conditions measured 48 hr post dose by stereoscopic microscopy; assay type: functional; in short: as §2

c1csc(-c2ccc(-c3cccs3)s2)c1 [ALPHA-TERTHIENYL]
100%: mortality (Heterodera zeae [2]) | mortality (Heterodera zeae [5]) | mortality (Heterodera zeae [7]) | mortality (Heterodera zeae [9]) | mortality (Heterodera zeae [11]) | mortality (Heterodera zeae [13]) | mortality (Heterodera zeae [16]) | mortality (Heterodera zeae [17])
inactive: Activity (Heterodera zeae [1]) | Activity (Heterodera zeae [3]) | Activity (Heterodera zeae [4]) | Activity (Heterodera zeae [6]) | Activity (Heterodera zeae [8]) | Activity (Heterodera zeae [10]) | Activity (Heterodera zeae [12]) | Activity (Heterodera zeae [14]) | Activity (Heterodera zeae [15]) | Activity (Heterodera zeae [18]) | Activity (Heterodera zeae [19]) | Activity (Heterodera zeae [20])

C[C@@H]1O[C@@H](OC[C@H]2O[C@@H](Oc3c(-c4ccc(O)c(O)c4)oc4cc(O)cc(O)c4c3=O)[C@H](O)[C@@H](O)[C@@H]2O)[C@H](O)[C@H](O)[C@H]1O [RUTIN]
100%: mortality (Heterodera zeae [21]) | mortality (Heterodera zeae [22]) | mortality (Heterodera zeae [9]) | mortality (Heterodera zeae [11]) | mortality (Heterodera zeae [13]) | mortality (Heterodera zeae [26]) | mortality (Heterodera zeae [16]) | mortality (Heterodera zeae [27])
70%: mortality (Heterodera zeae [23]) | mortality (Heterodera zeae [24]) | mortality (Heterodera zeae [25]) | mortality (Heterodera zeae [28])
inactive: Activity (Heterodera zeae [1]) | Activity (Heterodera zeae [3]) | Activity (Heterodera zeae [4]) | Activity (Heterodera zeae [6]) | Activity (Heterodera zeae [8]) | Activity (Heterodera zeae [10]) | Activity (Heterodera zeae [12]) | Activity (Heterodera zeae [14]) | Activity (Heterodera zeae [15]) | Activity (Heterodera zeae [18]) | Activity (Heterodera zeae [19]) | Activity (Heterodera zeae [20])
0%: mortality (Heterodera zeae [2]) | mortality (Heterodera zeae [5]) | mortality (Heterodera zeae [7]) | mortality (Heterodera zeae [17])

CCCCC/C=C\C/C=C\CCCCCCCC(=O)O [LINOLEIC ACID]
inactive: Activity (Heterodera zeae [1]) | Activity (Heterodera zeae [3]) | Activity (Heterodera zeae [4]) | Activity (Heterodera zeae [6]) | Activity (Heterodera zeae [8]) | Activity (Heterodera zeae [10]) | Activity (Heterodera zeae [12]) | Activity (Heterodera zeae [14]) | Activity (Heterodera zeae [15]) | Activity (Heterodera zeae [18]) | Activity (Heterodera zeae [19]) | Activity (Heterodera zeae [20])
100%: mortality (Heterodera zeae [2]) | mortality (Heterodera zeae [5]) | mortality (Heterodera zeae [7]) | mortality (Heterodera zeae [9]) | mortality (Heterodera zeae [11]) | mortality (Heterodera zeae [13]) | mortality (Heterodera zeae [16]) | mortality (Heterodera zeae [17])

COc1cc(C(=O)O)cc(OC)c1OC [3,4,5-TRIMETHOXYBENZOIC ACID]
80%: mortality (Heterodera zeae [17])
inactive: Activity (Heterodera zeae [1]) | Activity (Heterodera zeae [3]) | Activity (Heterodera zeae [4]) | Activity (Heterodera zeae [6]) | Activity (Heterodera zeae [8]) | Activity (Heterodera zeae [10]) | Activity (Heterodera zeae [12]) | Activity (Heterodera zeae [14]) | Activity (Heterodera zeae [15]) | Activity (Heterodera zeae [18]) | Activity (Heterodera zeae [19]) | Activity (Heterodera zeae [20])
100%: mortality (Heterodera zeae [22]) | mortality (Heterodera zeae [29]) | mortality (Heterodera zeae [9]) | mortality (Heterodera zeae [11]) | mortality (Heterodera zeae [24]) | mortality (Heterodera zeae [25]) | mortality (Heterodera zeae [16]) | mortality (Heterodera zeae [27])
90%: mortality (Heterodera zeae [2]) | mortality (Heterodera zeae [5]) | mortality (Heterodera zeae [7]) | mortality (Heterodera zeae [13])

O=C(O)c1cc(O)c(O)c(O)c1 [GALLIC ACID]
100%: mortality (Heterodera zeae [2]) | mortality (Heterodera zeae [5]) | mortality (Heterodera zeae [7]) | mortality (Heterodera zeae [9]) | mortality (Heterodera zeae [11]) | mortality (Heterodera zeae [13]) | mortality (Heterodera zeae [16]) | mortality (Heterodera zeae [17])
inactive: Activity (Heterodera zeae [1]) | Activity (Heterodera zeae [3]) | Activity (Heterodera zeae [4]) | Activity (Heterodera zeae [6]) | Activity (Heterodera zeae [8]) | Activity (Heterodera zeae [10]) | Activity (Heterodera zeae [12]) | Activity (Heterodera zeae [14]) | Activity (Heterodera zeae [15]) | Activity (Heterodera zeae [18]) | Activity (Heterodera zeae [19]) | Activity (Heterodera zeae [20])

O=C(O)c1ccc(O)c(O)c1 [PROTOCATECHUIC ACID]
50%: mortality (Heterodera zeae [5]) | mortality (Heterodera zeae [7]) | mortality (Heterodera zeae [9])
inactive: Activity (Heterodera zeae [1]) | Activity (Heterodera zeae [3]) | Activity (Heterodera zeae [4]) | Activity (Heterodera zeae [6]) | Activity (Heterodera zeae [8]) | Activity (Heterodera zeae [10]) | Activity (Heterodera zeae [12]) | Activity (Heterodera zeae [14]) | Activity (Heterodera zeae [15]) | Activity (Heterodera zeae [18]) | Activity (Heterodera zeae [19]) | Activity (Heterodera zeae [20])
100%: mortality (Heterodera zeae [21]) | mortality (Heterodera zeae [22]) | mortality (Heterodera zeae [29]) | mortality (Heterodera zeae [11]) | mortality (Heterodera zeae [24]) | mortality (Heterodera zeae [30]) | mortality (Heterodera zeae [25]) | mortality (Heterodera zeae [27])
10%: mortality (Heterodera zeae [2]) | mortality (Heterodera zeae [17])
40%: mortality (Heterodera zeae [13]) | mortality (Heterodera zeae [16])

COC(=O)c1ccc(O)c(O)c1 [METHYL PROTOCATECHUATE]
100%: mortality (Heterodera zeae [21]) | mortality (Heterodera zeae [22]) | mortality (Heterodera zeae [29]) | mortality (Heterodera zeae [11]) | mortality (Heterodera zeae [24]) | mortality (Heterodera zeae [30]) | mortality (Heterodera zeae [25]) | mortality (Heterodera zeae [27])
50%: mortality (Heterodera zeae [5]) | mortality (Heterodera zeae [7])
10%: mortality (Heterodera zeae [2]) | mortality (Heterodera zeae [17])
inactive: Activity (Heterodera zeae [1]) | Activity (Heterodera zeae [3]) | Activity (Heterodera zeae [4]) | Activity (Heterodera zeae [6]) | Activity (Heterodera zeae [8]) | Activity (Heterodera zeae [10]) | Activity (Heterodera zeae [12]) | Activity (Heterodera zeae [14]) | Activity (Heterodera zeae [15]) | Activity (Heterodera zeae [18]) | Activity (Heterodera zeae [19]) | Activity (Heterodera zeae [20])
20%: mortality (Heterodera zeae [13])
60%: mortality (Heterodera zeae [16])
70%: mortality (Heterodera zeae [9])
